According to paper PMC5424638 (Biomolecules & Therapeutics, 2016):

Experiments:
[1] = Cytotoxicity assay; type: cell-based, rat; settings: Sprague-Dawley, rat, primary neonatal rat cardiomyocytes
How it was run: (§1)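 Ventricles from 1–3-day-old Sprague-Dawley rats were digested with 0.05% collagenase II/0.05% trypsin at 37°C, pre-plated 1.5 h to remove nonmyocytes, and cultured 3 days in DMEM/10% FBS. Cells were exposed to test compound at 0.01–1000 µM for 72 h (final DMSO ≤0.05%). MTT was added for 4 h at 37°C and absorbance read at 570 nm. TC50 (50% viability loss vs untreated) came from at least three dose-response curves.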

[2] = system: neonatal rat cardiomyocytes; assay: Cytotoxicity assay; type: cell-based; settings: for 50% toxic concentration (CC50) fold higher than in the cinnamaldehyde group: cardiomyocytes
How it was run: as §1

[3] = system: CVB3 (Nancy strain); assay: Anti-viral activity assay in CVB3-infected cardiomyocytes; type: cell-based, coxsackievirus B3; settings: for IC50: Enterovirus B, CVB3, Cardiomyocyte, 72 h; for TI (TC50/IC50): cardiomyocytes
How it was run: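 Neonatal rat cardiomyocytes grown to confluence (about 1x10^4 cells/well) were infected with CVB3 (Nancy strain, 100 TCID50) for 2 h in six replicates. Cells were washed three times with PBS, then exposed to serial dilutions of test compound for 72 h. XTT plus phenazine methosulfate was added for 2 h, and OD was read at 450 nm (reference 690 nm). Inhibition was (ODtv−ODcv)/(ODcd−ODcv)x100, giving IC50 and TI (TC50/IC50).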

[4] = system: CVB3-induced myocarditis; assay: CVB3-induced viral myocarditis mouse model, cardiac pathological score; type: in vivo, BALB/c mice; settings: for Pathological score (grade): day 7, n=10; for Myocardial damage compared with the infected control (model) group: 20, 40 and 60 mg/kg, day 7
How it was run: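 Four-week-old male BALB/c mice (n=10/group, pathogen-free) received CVB3 i.p. at 100xTCID50 in 0.1 ml RPMI 1640. From day 2, interferon alpha was given i.p. once daily, and test compound at 20, 40 or 60 mg/kg was given by oral gavage in 0.5% CMC-saline. On day 7, ventricles were formalin-fixed, paraffin-embedded, cut at 4 µm and H&E stained. Inflamed fraction of the section (eyepiece grid, x200) was graded 0–4 (<25%, 25–50%, 50–75%, >75%).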

[5] = system: CVB3; assay: Virus titration from heart homogenate of CVB3-infected mice; type: in vivo, BALB/c mice; settings: day 7, n=10
[6] = system: TNF-α; assay: TNF-α level in culture supernatant of CVB3-infected cardiomyocytes; type: cell-based, rat; settings: 10 μM, 72 h; viral control 80.12 ± 8.40
[7] = system: IL-1β; assay: IL-1β level in culture supernatant of CVB3-infected cardiomyocytes; type: cell-based, rat; settings: 10 μM, 72 h; viral control 163.64 ± 19.75
[8] = system: IL-6; assay: IL-6 level in culture supernatant of CVB3-infected cardiomyocytes; type: cell-based, rat; settings: 10 μM, 72 h; viral control 337.46 ± 29.22
[9] = system: TNF-α mRNA; assay: TNF-α mRNA expression in CVB3-infected cardiomyocytes; type: cell-based, rat; settings: 10 μM, 12 h
How it was run: (§2)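 Neonatal rat cardiomyocytes were infected with CVB3 and then incubated with 10 µM test compound. Cytokine mRNA expression in the cells was measured by real-time PCR after 12 h. Data are given as mean ± SD.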

[10] = system: IL-1β mRNA; assay: IL-1β mRNA expression in CVB3-infected cardiomyocytes; type: cell-based, rat; settings: 10 μM, 12 h
How it was run: as §2

[11] = system: IL-6 mRNA; assay: IL-6 mRNA expression in CVB3-infected cardiomyocytes; type: cell-based, rat; settings: 10 μM, 12 h
How it was run: as §2

[12] = system: TNF-α; assay: TNF-α protein expression in CVB3-infected cardiomyocytes; type: cell-based, rat; settings: 10 μM, 24 h
How it was run: (§3)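 CVB3-infected neonatal rat cardiomyocytes were treated with 10 µM test compound for 24 h. Whole-cell lysates (equal protein) were run on 15% SDS-PAGE and transferred to nitrocellulose. Membranes were blocked in 5% skimmed milk for 2 h at room temperature, probed with cytokine and GAPDH antibodies overnight at 4°C, then with HRP secondary for 1 h, and detected by chemiluminescence. Bands were expressed as ratio to GAPDH (n=3, mean ± SD).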

[13] = system: IL-1β; assay: IL-1β protein expression in CVB3-infected cardiomyocytes; type: cell-based, rat; settings: 10 μM, 24 h
How it was run: as §3

[14] = system: IL-6; assay: IL-6 protein expression in CVB3-infected cardiomyocytes; type: cell-based, rat; settings: 10 μM, 24 h
How it was run: as §3

[15] = 24 h stability in blood at room temperature; type: in vitro ADME, rat; settings: unpublished data
[16] = Pharmacokinetics in rats after single oral administration; type: in vivo, rat; settings: single oral dose 20 mg/kg, preliminary, unpublished data
[17] = ref Yuan et al., 1992; cited from earlier work

| SMILES | CC50 at 72 h [1] [µM] | 50% toxic concentration (CC50) fold higher than in the cinnamaldehyde group [2] [fold] | IC50 [3] [µM] | TI (TC50/IC50) [3] | Pathological score (grade) ([4]; 20 mg/kg/day, oral gavage) | Pathological score (grade) ([4]; 40 mg/kg/day) | Pathological score (grade) ([4]; 60 mg/kg/day, oral gavage) | Myocardial damage compared with the infected control (model) group [4] | Viral titers ([5]; 20 mg/kg/day, oral gavage) [Log TCID50/mg] | TNF-α mRNA expression [9] | IL-1β mRNA expression [10] | IL-6 mRNA expression [11] | CVB3-mediated TNF-α expression (Western blot) [12] | CVB3-mediated IL-1β expression (Western blot) [13] | CVB3-mediated IL-6 expression (Western blot) [14] | Stability in blood [15] | Time at which peak concentration was achieved after oral administration [16] | Viral titers ([5]; 40 mg/kg/day) [Log TCID50/mg] | also measured |
| --- | --- | --- | --- | --- | --- | --- | --- | --- | --- | --- | --- | --- | --- | --- | --- | --- | --- | --- | --- |
| O=C/C(Br)=C/c1ccc(Cl)cc1 [Compound 5, (Z)-2-bromo-3-(4-chlorophenyl) acrylaldehyde] | 85.7 ± 7.63 | 87 | 2.12 ± 0.37 | 40.42 | 1.95 ± 0.40 | 1.75 ± 0.60 | 1.30 ± 0.50 | significantly reduced | 2.80 ± 0.42 | inhibited | inhibited | inhibited | markedly diminished | markedly diminished | markedly diminished | stable for 24 h | ~2.1 h | – | TNF-α level in culture supernatant [6]: 43.60 ± 4.77 pg/mL; IL-1β level in culture supernatant [7]: 112.72 ± 13.60 pg/mL; IL-6 level in culture supernatant [8]: 232.80 ± 19.62 pg/mL |
| COc1ccc(/C=C/C=O)cc1 [Compound 3, (E)-3-(4-methoxyphenyl)acrylaldehyde] | 7.88 ± 0.82 | – | – | – | – | – | – | – | – | – | – | – | – | – | – | – | – | – | – |
| Cc1ccc(/C=C/C=O)cc1 [Compound 1, (E)-3-p-tolylacrylaldehyde] | 3.96 ± 0.29 | – | – | – | – | – | – | – | – | – | – | – | – | – | – | – | – | – | – |
| Cc1ccc(/C=C(\Br)C=O)cc1 [Compound 4, (Z)-2-bromo-3-p-tolylacrylaldehyde] | 38.6 ± 4.89 | 39 | 11.4 ± 2.22 | 3.39 | 2.80 ± 0.70 | 2.10 ± 0.60 | 1.90 ± 0.60 | significantly reduced | 3.10 ± 0.74 | inhibited | inhibited | inhibited | markedly diminished | markedly diminished | markedly diminished | stable for 24 h | ~3.3 h | 2.90 ± 0.57 | – |
| O=C/C=C/c1ccc(Cl)cc1 [Compound 2, (E)-3-(4-chlorophenyl) acrylaldehyde] | 6970 | 7114 | 2110 | 3.31 | 2.85 ± 0.70 | 2.85 ± 0.70 | 2.75 ± 0.60 | no significant difference | 3.30 ± 0.48 | – | – | – | – | – | – | stable for 24 h | about 1.2 h | 3.20 ± 0.63 | CC50 ([2]; neonatal rat cardiomyocytes, 0.01–1000 μM, 72 h, MTT, called TC50 in methods): no obvious cytotoxicity; Viral titers ([5]; 60 mg/kg/day, oral gavage): 3.10 ± 0.57 Log TCID50/mg |
| O=CC=Cc1ccccc1 [Cinnamaldehyde, 3-phenyl-2-propenal, reference compound] | 0.98 ± 0.12 | – | 24.2 ± 4.77 | 0.04 | – | 2.40 ± 0.50 | – | – | – | – | – | – | – | – | – | – | – | 2.80 ± 0.63 | Half-life in rat blood [17]: 4 min |
